Measured values taken from ChEMBL document CHEMBL1142136, “Contribution of target gene mutations and efflux to decreased susceptibility of Salmonella enterica serovar typhimurium to fluoroquinolones and other antimicrobials” (2007).
Converted amounts (≈) assume the structure as drawn.

What was measured:
Type in all cases: functional, Salmonella enterica subsp. enterica serovar Typhimurium
Salmonella typhimurium [1] = assay: Antimicrobial activity against Salmonella enterica serovar Typhimurium S21-2 gyrA+ with ParC S80I mutation
In short: (§1)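 MICs measured by broth microdilution on the Sensititre automated system and interpreted by CLSI broth microdilution standards. Ciprofloxacin was also tested by agar dilution, widening the range to 0.0075–128 μg/ml. Quality control strains were E. coli ATCC 25922 and 35218, E. faecalis ATCC 29212, S. aureus ATCC 29213 and P. aeruginosa ATCC 27853.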

Salmonella typhimurium [2] = assay: Antimicrobial activity against Salmonella enterica serovar Typhimurium CHS14 gyrA+ with GyrA D87G mutation; in short: as §1
Salmonella typhimurium [3] = assay: Antimicrobial activity against Salmonella enterica serovar Typhimurium CHS38 with GyrA D87G mutation; in short: as §1
Salmonella typhimurium [4] = assay: Antimicrobial activity against Salmonella enterica serovar Typhimurium CS3 tolC::Kan with GyrA S83F, D87N, parC S80I mutation; in short: as §1
Salmonella typhimurium [5] = assay: Antimicrobial activity against Salmonella enterica serovar Typhimurium S21-4 acrAB::Kan with GyrA S83F, ParC S80I mutation; in short: as §1
Salmonella typhimurium [6] = assay: Antimicrobial activity against Salmonella enterica serovar Typhimurium CS9 gyrA+ with GyrA S83F, D87N, ParC S80I mutation; in short: as §1
Salmonella typhimurium [7] = assay: Antimicrobial activity against Salmonella enterica serovar Typhimurium CHS18 acrAB::Kan with GyrA S38F mutation; in short: as §1
Salmonella typhimurium [8] = assay: Antimicrobial activity against Salmonella enterica serovar Typhimurium CS1 acrAB::Kan with GyrA S83F, D87N, ParC S80I mutation; in short: as §1
Salmonella typhimurium [9] = assay: Antimicrobial activity against Salmonella enterica serovar Typhimurium CHS18 gyrA+ with GyrA S38F mutation; in short: as §1
Salmonella typhimurium [10] = assay: Antimicrobial activity against Salmonella enterica serovar Typhimurium S21-4 tolC::Kan with GyrA S83F, ParC S80I mutation; in short: as §1
Salmonella typhimurium [11] = assay: Antimicrobial activity against Salmonella enterica serovar Typhimurium CHS38 tolC::Kan with GyrA D87G mutation; in short: as §1
Salmonella typhimurium [12] = assay: Antimicrobial activity against Salmonella enterica serovar Typhimurium GyrA S21-1 acrAB::Kan with GyrA S83F mutation; in short: as §1
Salmonella typhimurium [13] = assay: Antimicrobial activity against Salmonella enterica serovar Typhimurium S21 acrAB::Kan
In short: (§2)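 MICs by automated broth microdilution panels, interpreted to CLSI broth microdilution standards. Ciprofloxacin additionally tested by agar dilution across 0.0075 to 128 μg/ml. Quality control strains: E. coli ATCC 25922 and 35218, Enterococcus faecalis ATCC 29212, S. aureus ATCC 29213, P. aeruginosa ATCC 27853. Test strains are kanamycin-marked deletion mutants of ground-beef isolate S21.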

Salmonella typhimurium [14] = assay: Antimicrobial activity against Salmonella enterica serovar Typhimurium CHS18 with GyrA S38F mutation; in short: as §1
Salmonella typhimurium [15] = assay: Antimicrobial activity against Salmonella enterica serovar Typhimurium CHS38 gyrA+ with GyrA D87G mutation; in short: as §1
Salmonella typhimurium [16] = assay: Antimicrobial activity against Salmonella enterica serovar Typhimurium S21-2 acrAB::Kan with GyrA S83F, ParC S80I mutation; in short: as §1
Salmonella typhimurium [17] = assay: Antimicrobial activity against Salmonella enterica serovar Typhimurium CS1 gyrA+ with GyrA S83F, D87N, ParC S80I mutation; in short: as §1
Salmonella typhimurium [18] = assay: Antimicrobial activity against Salmonella enterica serovar Typhimurium CHS18 tolC::Kan with GyrA S38F mutation; in short: as §1
Salmonella typhimurium [19] = assay: Antimicrobial activity against Salmonella enterica serovar Typhimurium S21-1 gyrA+; in short: as §1
Salmonella typhimurium [20] = assay: Antimicrobial activity against Salmonella enterica serovar Typhimurium S21-1 tolC::Kan with GyrA S83F mutation; in short: as §1
Salmonella typhimurium [21] = assay: Antimicrobial activity against Salmonella enterica serovar Typhimurium S21 tolC::Kan; in short: as §2
Salmonella typhimurium [22] = assay: Antimicrobial activity against Salmonella enterica serovar Typhimurium CS9 acrAB::Kan with GyrA S83F, D87N, ParC S80I mutation; in short: as §1
Salmonella typhimurium [23] = assay: Antimicrobial activity against Salmonella enterica serovar Typhimurium S21-2 tolC::Kan with GyrA S83F, ParC S80I mutation; in short: as §1
Salmonella typhimurium [24] = assay: Antimicrobial activity against Salmonella enterica serovar Typhimurium CS3 with GyrA S83F, D87N, ParC S80I mutation; in short: as §1
Salmonella typhimurium [25] = assay: Antimicrobial activity against Salmonella enterica serovar Typhimurium CHS14 tolC::Kan with GyrA D87G mutant; in short: as §1
Salmonella typhimurium [26] = assay: Antimicrobial activity against Salmonella enterica serovar Typhimurium CHS14 with GyrA D87G mutation; in short: as §1
Salmonella typhimurium [27] = assay: Antimicrobial activity against Salmonella enterica serovar Typhimurium CHS14 acrAB::Kan with GyrA D87G mutation; in short: as §1
Salmonella typhimurium [28] = assay: Antimicrobial activity against Salmonella enterica serovar Typhimurium CS1 with GyrA S83F, D87N, ParC S80I mutation; in short: as §1
Salmonella typhimurium [29] = assay: Antimicrobial activity against Salmonella enterica serovar Typhimurium S21-4 with GyrA S83F, ParC S80I mutation; in short: as §1
Salmonella typhimurium [30] = assay: Antimicrobial activity against Salmonella enterica serovar Typhimurium S21-3 gyrA+ with ParC S80I mutation; in short: as §1
Salmonella typhimurium [31] = assay: Antimicrobial activity against Salmonella enterica serovar Typhimurium S21-2 with GyrA S83F, ParC S80I mutation; in short: as §1
Salmonella typhimurium [32] = assay: Antimicrobial activity against Salmonella enterica serovar Typhimurium CS3 gyrA+ with GyrA S83F, D87N, ParC S80I mutation; in short: as §1
Salmonella typhimurium [33] = assay: Antimicrobial activity against Salmonella enterica serovar Typhimurium CS1 tolC::Kan with GyrA S83F, D87N, ParC S80I mutation; in short: as §1
Salmonella typhimurium [34] = assay: Antimicrobial activity against Salmonella enterica serovar Typhimurium S21-1 GyrA S83F mutant; in short: as §1
Salmonella typhimurium [35] = assay: Antimicrobial activity against Salmonella enterica serovar Typhimurium S21; in short: as §1
Salmonella typhimurium [36] = assay: Antimicrobial activity against Salmonella enterica serovar Typhimurium CHS38 acrAB::Kan with GyrA D87G mutation; in short: as §1
Salmonella typhimurium [37] = assay: Antimicrobial activity against Salmonella enterica serovar Typhimurium S21 gyrA+; in short: as §1
Salmonella typhimurium [38] = assay: Antimicrobial activity against Salmonella enterica serovar Typhimurium S21-3 tolC::Kan with GyrA S83F, ParC S80I mutation; in short: as §1
Salmonella typhimurium [39] = assay: Antimicrobial activity against Salmonella enterica serovar Typhimurium S21-4 gyrA+ with ParC S80I mutation; in short: as §1
Salmonella typhimurium [40] = assay: Antimicrobial activity against Salmonella enterica serovar Typhimurium S21-3 with GyrA S83F, ParC S80I mutation; in short: as §1
Salmonella typhimurium [41] = assay: Antimicrobial activity against Salmonella enterica serovar Typhimurium CS3 acrAB::Kan with GyrA S83F, D87N, ParC S80I mutation; in short: as §1
Salmonella typhimurium [42] = assay: Antimicrobial activity against Salmonella enterica serovar Typhimurium S21-3 acrAB::Kan with GyrA S83F, ParC S80I mutation; in short: as §1
Salmonella typhimurium [43] = assay: Antimicrobial activity against Salmonella enterica serovar Typhimurium CS9 with GyrA S83F, D87N, ParC S80I mutation; in short: as §1
Salmonella typhimurium [44] = assay: Antimicrobial activity against Salmonella enterica serovar Typhimurium CS9 tolC::Kan with GyrA S83F, D87N, ParC S80I mutation; in short: as §1

O=C(O)c1cn(C2CC2)c2cc(N3CCNCC3)c(F)cc2c1=O [CIPROFLOXACIN]
MIC (Salmonella typhimurium [1]): 0.25 µg/mL (≈ 0.754 µM)
MIC (Salmonella typhimurium [2]): < 0.015 µg/mL
MIC (Salmonella typhimurium [3]): 0.06 µg/mL (≈ 0.181 µM)
MIC (Salmonella typhimurium [4]): 2 µg/mL (≈ 6.04 µM)
MIC (Salmonella typhimurium [5]): 0.25 µg/mL (≈ 0.754 µM)
MIC (Salmonella typhimurium [6]): 0.03 µg/mL (≈ 0.0905 µM)
MIC (Salmonella typhimurium [7]): 0.03 µg/mL (≈ 0.0905 µM)
MIC (Salmonella typhimurium [8]): 4 µg/mL (≈ 12.1 µM)
MIC (Salmonella typhimurium [9]): 0.06 µg/mL (≈ 0.181 µM)
MIC (Salmonella typhimurium [10]): 0.25 µg/mL (≈ 0.754 µM)
MIC (Salmonella typhimurium [11]): < 0.015 µg/mL
MIC (Salmonella typhimurium [12]): 0.06 µg/mL (≈ 0.181 µM)
MIC (Salmonella typhimurium [13]): < 0.015 µg/mL
MIC (Salmonella typhimurium [14]): 0.12 µg/mL (≈ 0.362 µM)
MIC (Salmonella typhimurium [15]): < 0.015 µg/mL
MIC (Salmonella typhimurium [16]): 0.12 µg/mL (≈ 0.362 µM)
MIC (Salmonella typhimurium [17]): 0.03 µg/mL (≈ 0.0905 µM)
MIC (Salmonella typhimurium [18]): 0.03 µg/mL (≈ 0.0905 µM)
MIC (Salmonella typhimurium [19]): 0.015 µg/mL (≈ 0.0453 µM)
MIC (Salmonella typhimurium [20]): 0.06 µg/mL (≈ 0.181 µM)
MIC (Salmonella typhimurium [21]): < 0.015 µg/mL
MIC (Salmonella typhimurium [22]): 4 µg/mL (≈ 12.1 µM)
MIC (Salmonella typhimurium [23]): 0.12 µg/mL (≈ 0.362 µM)
MIC (Salmonella typhimurium [24]): 16 µg/mL (≈ 48.3 µM)
MIC (Salmonella typhimurium [25]): < 0.015 µg/mL
MIC (Salmonella typhimurium [26]): 0.12 µg/mL (≈ 0.362 µM)
MIC (Salmonella typhimurium [27]): < 0.015 µg/mL
MIC (Salmonella typhimurium [28]): 16 µg/mL (≈ 48.3 µM)
MIC (Salmonella typhimurium [29]): 256 µg/mL (≈ 773 µM)
MIC (Salmonella typhimurium [30]): 2 µg/mL (≈ 6.04 µM)
MIC (Salmonella typhimurium [31]): 4 µg/mL (≈ 12.1 µM)
MIC (Salmonella typhimurium [32]): 0.03 µg/mL (≈ 0.0905 µM)
MIC (Salmonella typhimurium [33]): 2 µg/mL (≈ 6.04 µM)
MIC (Salmonella typhimurium [34]): 0.25 µg/mL (≈ 0.754 µM)
MIC (Salmonella typhimurium [35]): < 0.015 µg/mL
MIC (Salmonella typhimurium [36]): 0.03 µg/mL (≈ 0.0905 µM)
MIC (Salmonella typhimurium [37]): < 0.015 µg/mL
MIC (Salmonella typhimurium [38]): 0.25 µg/mL (≈ 0.754 µM)
MIC (Salmonella typhimurium [39]): 4 µg/mL (≈ 12.1 µM)
MIC (Salmonella typhimurium [40]): 32 µg/mL (≈ 96.6 µM)
MIC (Salmonella typhimurium [41]): 4 µg/mL (≈ 12.1 µM)
MIC (Salmonella typhimurium [42]): 0.25 µg/mL (≈ 0.754 µM)
MIC (Salmonella typhimurium [43]): 16 µg/mL (≈ 48.3 µM)
MIC (Salmonella typhimurium [44]): 2 µg/mL (≈ 6.04 µM)
